Values after ≈ are worked out from the molar mass of the structure shown.
How the values were obtained:
[1] = Microsomal stability in human liver microsomes assessed as half life at 0.5 uM preincubated followed by NADPH addition and measured upto 30 mins by LC-MS/MS analysis; type: ADME, Microsome
[2] = test system: Mycobacterium tuberculosis; experiment: Antimycobacterial activity against Mycobacterium tuberculosis H37Rv ATCC 25618 assessed as inhibition of microbial growth incubated for 6 days by resazurin based assay; type: functional; details: H37Rv ATCC 25618, 144 h, time 6 day
Method in brief: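 Ten two-fold dilutions made in neat DMSO, tested in Middlebrook 7H9 with the H37Rv inoculum. Controls: isoniazid from 4 μg/ml as positive control; rifampicin 1 μM as no-growth control. Plates sat sealed at 37 °C without shaking for 6 days.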

[3] = Microsomal stability in mouse liver microsomes assessed as half life at 0.5 uM preincubated followed by NADPH addition and measured upto 30 mins by LC-MS/MS analysis; type: ADME, Microsome
[4] = Chromatographic hydrophobicity index, log D of the compound in phosphate buffer at pH 7.4 by UV-HPLC analysis; type: physicochemical
[5] = Cytotoxicity against human HepG2 cells assessed as cell growth inhibition incubated for 48 hrs by CellTiter-Glo reagent based analysis; type: toxicity
Method in brief: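 HepG2 cells kept in Eagle's MEM with 10% heat-inactivated FBS, 1% NEAA and penicillin/streptomycin, seeded at ~3000 cells/well onto pre-dispensed compound. Incubation was 48 h at 37 °C, 5% CO2. Plates were equilibrated to room temperature, CellTiter-Glo was added, and ATP luminescence was read after 10 min as the viability read-out.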

[6] = test system: Mycobacterium tuberculosis; experiment: Antimycobacterial activity against Mycobacterium tuberculosis H37Rv ATCC 25618 expressing pATB45luc infected in PMA-stimulated human THP-1 cells assessed as inhibition of intracellular bacterial growth incubated for 4 days by BrightGlo luciferase assay; type: functional, organism-based; details: H37Rv ATCC 25618, THP-1, 96 h; for IC90: time 4 day
Method in brief: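 THP-1 cells grown in RPMI-1640 with 10% FBS, 1 mM pyruvate and 2 mM L-glutamine. Cells were PMA-differentiated (40 ng/ml) while infected with single-cell Mtb H37Rv-pATB45luc at MOI 1:1 for 4 h at 37 °C in a roller bottle, then washed four times. About 10000 cells/well were added onto pre-dispensed compound (max DMSO 0.5%) and incubated 4 days at 37 °C. Luciferase luminescence was read; IC50/IC90 came from nonlinear regression of dose-response curves.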

[7] = Kinetic aqueous solubility of compound in phosphate buffer at pH 7.4 incubated for 1 hrs by CLND assay; type: physicochemical; details: read-out: Kinetic_solubility
[8] = target: Voltage-gated inwardly rectifying potassium channel KCNH2 (Homo sapiens, UniProt Q12809); experiment: Inhibition of human ERG; type: toxicity
[9] = Stability of compound in CD1 mouse blood assessed as half life at 0.5 uM incubated upto 240 mins by LC-MS/MS analysis; type: ADME, tissue-based
Method in brief: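 Fresh CD1 mouse whole blood collected in EDTA tubes and spiked with compound. Three 300 μl aliquots were incubated at 37 °C. Supernatants were analysed by LC-MS/MS; analyte/internal standard ratios were normalised to time zero as % remaining, and half-life was taken from ln plots of % remaining.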

[10] = Artificial membrane permeability of the compound incubated for 3 hrs by HPLC analysis; type: ADME; details: PAMPA, read-out: permeability
[11] = Stability of compound in CD1 mouse blood at 0.5 uM incubated upto 240 mins in presence of NaF pretreatment by LC-MS/MS analysis; type: ADME, tissue-based; details: 4 h

Chain of Voltage-gated inwardly rectifying potassium channel KCNH2 (Q12809 whole entry): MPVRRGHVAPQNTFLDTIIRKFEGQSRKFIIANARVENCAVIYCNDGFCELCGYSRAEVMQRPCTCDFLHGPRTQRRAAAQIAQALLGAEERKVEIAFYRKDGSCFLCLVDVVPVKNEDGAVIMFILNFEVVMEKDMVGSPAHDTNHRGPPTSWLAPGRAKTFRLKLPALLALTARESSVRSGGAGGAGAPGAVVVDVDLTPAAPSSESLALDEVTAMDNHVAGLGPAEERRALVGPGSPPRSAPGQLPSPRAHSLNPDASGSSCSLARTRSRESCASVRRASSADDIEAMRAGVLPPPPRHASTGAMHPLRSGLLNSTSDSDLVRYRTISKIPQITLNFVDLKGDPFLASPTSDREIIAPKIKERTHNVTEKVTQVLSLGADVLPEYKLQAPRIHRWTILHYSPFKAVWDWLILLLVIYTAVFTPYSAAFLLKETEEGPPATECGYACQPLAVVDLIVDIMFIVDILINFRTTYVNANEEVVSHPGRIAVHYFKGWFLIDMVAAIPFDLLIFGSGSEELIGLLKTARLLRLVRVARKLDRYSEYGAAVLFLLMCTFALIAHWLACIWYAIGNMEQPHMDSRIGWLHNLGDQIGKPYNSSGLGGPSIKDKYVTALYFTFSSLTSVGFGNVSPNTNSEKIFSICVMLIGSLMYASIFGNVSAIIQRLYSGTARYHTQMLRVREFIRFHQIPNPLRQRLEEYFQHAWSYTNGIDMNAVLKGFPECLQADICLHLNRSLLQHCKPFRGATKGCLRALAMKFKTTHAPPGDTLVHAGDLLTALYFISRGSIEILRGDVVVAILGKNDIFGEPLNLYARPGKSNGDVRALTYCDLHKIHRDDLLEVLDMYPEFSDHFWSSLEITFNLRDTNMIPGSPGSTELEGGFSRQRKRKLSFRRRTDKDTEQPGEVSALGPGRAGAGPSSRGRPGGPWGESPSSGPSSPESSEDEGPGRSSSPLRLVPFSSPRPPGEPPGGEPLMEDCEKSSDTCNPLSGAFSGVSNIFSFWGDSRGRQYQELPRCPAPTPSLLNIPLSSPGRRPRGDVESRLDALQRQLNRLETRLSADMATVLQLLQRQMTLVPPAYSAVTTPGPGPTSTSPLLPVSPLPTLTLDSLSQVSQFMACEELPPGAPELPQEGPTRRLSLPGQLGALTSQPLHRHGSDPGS

COc1ccc2nc(C)cc(OCC(=O)Nc3ccccc3OC)c2c1
half-life at 0.5 µM [1]: 16 min | MIC [2]: 1.4 µM | half-life at 0.5 µM [3]: < 3 min | chromatographic logD [4]: 4.68 | IC50 at 48 h [5]: > 100 µM | IC50 [6]: 0.5 µM | IC90 [6]: 1.58 µM

COc1ccc2nc(C)cc(OCC(=O)Nc3cc(C)ccc3OC)c2c1
solubility kinetic at 1 h [7]: 9.5 µM (≈ 3.48 µg/mL) | MIC [2]: 2.5 µM | chromatographic logD [4]: 5.65 | IC50 at 48 h [5]: > 100 µM | IC50 [8]: 5.01 µM | IC50 [6]: 0.16 µM | IC90 [6]: 0.63 µM

COc1ccc2nc(C)cc(OCC(=O)Nc3cc(C)c(F)c(C)c3)c2c1
solubility kinetic at 1 h [7]: 31.5 µM (≈ 11.6 µg/mL) | half-life at 0.5 µM [1]: > 30 min | MIC [2]: 2 µM | half-life at 0.5 µM [3]: < 5 min | half-life at 0.5 µM [9]: < 5 min | chromatographic logD [4]: 5.5 | Papp at 3 h [10]: 21 ×10⁻⁶ cm/s | IC50 at 48 h [5]: > 100 µM | IC50 [8]: > 50.1 µM | IC50 [6]: 0.08 µM | IC90 [6]: 0.25 µM

COc1ccc(NC(=O)COc2cc(C)nc3ccc(OC)cc23)cc1
solubility kinetic at 1 h [7]: 108 µM (≈ 38.1 µg/mL) | MIC [2]: 0.6 µM | chromatographic logD [4]: 4.22 | Papp at 3 h [10]: 42 ×10⁻⁶ cm/s | IC50 at 48 h [5]: > 100 µM | IC50 [8]: 6.31 µM | IC50 [6]: 0.03 µM | IC90 [6]: 0.25 µM

COc1ccc2nc(C)cc(OCC(=O)Nc3cc(C)cc(C)c3)c2c1
solubility kinetic at 1 h [7]: 26 µM (≈ 9.11 µg/mL) | half-life at 0.5 µM [1]: > 30 min | MIC [2]: 1.9 µM | half-life at 0.5 µM [3]: < 5 min | half-life at 0.5 µM [9]: < 5 min | chromatographic logD [4]: 5.64 | Papp at 3 h [10]: 18 ×10⁻⁶ cm/s | IC50 [8]: > 50.1 µM | IC50 [6]: 0.05 µM | IC90 [6]: 0.2 µM

COc1ccc2nc(C)cc(OCc3nc4cc(C)ccc4o3)c2c1
solubility kinetic at 1 h [7]: 1 µM (≈ 0.334 µg/mL) | half-life at 0.5 µM [1]: 15.7 min | MIC [2]: 5.5 µM | half-life at 0.5 µM [3]: < 5 min | half-life at 0.5 µM [9]: > 240 min | chromatographic logD [4]: 6.12 | Papp at 3 h [10]: 8.6 ×10⁻⁶ cm/s | IC50 at 48 h [5]: > 100 µM | IC50 [8]: > 50.1 µM | IC90 [6]: 5 µM

COc1ccc2nc(C)cc(OCCNc3cc(C)cc(C)c3)c2c1
solubility kinetic at 1 h [7]: 33 µM (≈ 11.1 µg/mL) | half-life at 0.5 µM [1]: > 30 min | MIC [2]: 32 µM | half-life at 0.5 µM [3]: < 5 min | half-life at 0.5 µM [9]: > 120 min | chromatographic logD [4]: 6.93 | Papp at 3 h [10]: 19 ×10⁻⁶ cm/s | Stability [11]: Stable | IC50 at 48 h [5]: 31.6 µM

COc1ccc2nc(C)cc(OCC(=O)Nc3cccc(C)c3)c2c1
solubility kinetic at 1 h [7]: 193 µM (≈ 64.9 µg/mL) | half-life at 0.5 µM [1]: 23 min | MIC [2]: 2 µM | half-life at 0.5 µM [3]: < 5 min | half-life at 0.5 µM [9]: < 5 min | chromatographic logD [4]: 4.83 | Papp at 3 h [10]: 35.5 ×10⁻⁶ cm/s | IC50 at 48 h [5]: 39.8 µM

COc1ccc2nc(C)cc(OCC(=O)Nc3ccc(Cl)cc3)c2c1
solubility kinetic at 1 h [7]: 9 µM (≈ 3.21 µg/mL) | MIC [2]: 3 µM | chromatographic logD [4]: 5.15 | IC50 at 48 h [5]: > 100 µM | IC50 [8]: 5.01 µM | IC50 [6]: 0.16 µM | IC90 [6]: 0.5 µM

COc1ccc2nc(C)cc(OCC(=O)Nc3cc(F)cc(F)c3)c2c1
solubility kinetic at 1 h [7]: 13 µM (≈ 4.66 µg/mL) | MIC [2]: 3 µM | chromatographic logD [4]: 5.13 | IC50 at 48 h [5]: > 100 µM | IC50 [6]: 0.4 µM | IC90 [6]: 2.51 µM

COc1ccc2nc(C)cc(OCC(=O)Nc3cc(C)ccc3C)c2c1
solubility kinetic at 1 h [7]: 45.5 µM (≈ 15.9 µg/mL) | half-life at 0.5 µM [1]: 24 min | MIC [2]: 8 µM | half-life at 0.5 µM [3]: < 5 min | half-life at 0.5 µM [9]: < 5 min | chromatographic logD [4]: 5.05 | Papp at 3 h [10]: 81 ×10⁻⁶ cm/s | IC50 at 48 h [5]: > 100 µM

Cc1cc(C)cc(NC(=O)COc2cc(C)nc3ccc(C)cc23)c1
solubility kinetic at 1 h [7]: 83 µM (≈ 27.8 µg/mL) | half-life at 0.5 µM [1]: > 30 min | MIC [2]: 3.9 µM | half-life at 0.5 µM [3]: < 5 min | half-life at 0.5 µM [9]: < 5 min | chromatographic logD [4]: 5.95 | Papp at 3 h [10]: 52 ×10⁻⁶ cm/s | IC50 at 48 h [5]: 15.8 µM

Cc1ncc2n1-c1ccc(Cl)cc1C(c1ccccc1F)=NC2 [MIDAZOLAM]
half-life at 0.5 µM [1]: 9 min | half-life at 0.5 µM [3]: < 5 min

COc1ccc2nc(C)cc(OC(C)(C)C(=O)Nc3cc(C)cc(C)c3)c2c1
solubility kinetic at 1 h [7]: 20 µM (≈ 7.57 µg/mL) | half-life at 0.5 µM [1]: 19 min | MIC [2]: > 250 µM | half-life at 0.5 µM [3]: < 5 min | half-life at 0.5 µM [9]: 96 min | chromatographic logD [4]: 6.37 | Stability [11]: Stable | IC50 at 48 h [5]: > 100 µM

COc1ccc2nc(C)cc(OCC(=O)Nc3ccc(Cl)cc3Cl)c2c1
solubility kinetic at 1 h [7]: 20.5 µM (≈ 8.02 µg/mL) | MIC [2]: 2 µM | chromatographic logD [4]: 6.4 | IC50 at 48 h [5]: > 100 µM | IC50 [6]: 0.79 µM | IC90 [6]: > 50 µM

Cc1cc(C)cc(NC(=O)COc2cc(C(F)(F)F)nc3cc4c(cc23)OCO4)c1
solubility kinetic at 1 h [7]: < 1 µM | MIC [2]: > 250 µM | chromatographic logD [4]: 6.73 | Papp at 3 h [10]: < 3 ×10⁻⁶ cm/s | IC50 at 48 h [5]: > 100 µM

COc1cccc(NC(=O)COc2cc(C)nc3ccc(OC)cc23)c1
solubility kinetic at 1 h [7]: 35 µM (≈ 12.3 µg/mL) | MIC [2]: 6.4 µM | chromatographic logD [4]: 4.49 | Papp at 3 h [10]: 47 ×10⁻⁶ cm/s | IC50 at 48 h [5]: > 100 µM

— ChEMBL document CHEMBL5252523, “Searching for New Leads for Tuberculosis: Design, Synthesis, and Biological Evaluation of Novel 2-Quinolin-4-yloxyacetamides” (J Med Chem, 2016)
